# CFTR F508del cor = F508del CFTR correction, initial screen, CFBE line, single point; AID 720511, 2013; activity (quench increase), % at 7.58 µM; hit rate 0.36% among 350,000; CFBE cells, YFP halide quenching; stimulated with forskolin plus potentiator P3; % fluorescence drop versus neutral controls;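 active = mean added fluorescence quench of at least 8% versus neutral control, with both replicates also reaching 8%; inconclusive = only one of the mean or replicate conditions met; inactive = mean below 8% and not both replicates reaching 8%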;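 note: cells transiently co-express mutant CFTR-F508del with the halide-sensitive YFP; corrector assay measuring rescue of mutant channel to the surface after 24 h compound exposure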
# Xi reactivation = activators of inactive X chromosome reactivation, primary screen, imaging, XiGFP fibroblasts, GFP high-content imaging, set 2 | XiGFP mouse fibroblasts, % GFP-positive cells imaging, 3 d; cells co-treated with 5-aza-dC sensitizer; scaled so ellipticine positive control = 100% | activation, % at 7.58 µM | hit rate 0.055% among 360,000 | AID 743238, 2013;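 active = mean normalized replicate activation at least 10% and every replicate at or above 10%; inconclusive = only one of the two criteria met; inactive = mean below 10% and not all replicates reach 10%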;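 note: 0% = median of on-plate neutral control wells and 100% = ellipticine 6 µM median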
#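 System: 68-5-11 XiGFP fibroblast line | Buffer or medium: DMEM containing 5-aza-dC | Compound: Single point | Times: Compounds 3 days, fix/stain 15 min at room temperature | Benchmarks: Positive control ellipticine, 6 µM final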
# Cneo AK release = Cryptococcus neoformans cell lysis inducers, primary screen, AK release luminescence, single concentration; C. neoformans lysis, adenylate kinase release luminescence, 4 h; normalised: neutral wells 0, clomiphene wells 100; lysis activity, % at 15 µM; hit rate 0.2% among 360,000; AID 651654, 2012;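 active = mean lysis activity across replicates of at least 80%, whatever share of replicates individually reach that level; inactive = mean lysis activity below 80%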
#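 Material: C. neoformans cells; Schedule: 4 h static compound exposure, 37 °C, read 1 h post-reagent; Measured by: adenylate kinase release luminescence; Read-out: signal increase indicating cell lysis; Controls: Clomiphene as positive lysis control.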
# DENV2 CPE rescue = inhibitors of DENV2 cytopathic effect, primary screen, cell-based, plate reader, single concentration | AID 651640, 2012 | hit rate 1.7% among 350,000 | DENV2-infected cells, cytopathic effect rescue | CPE inhibition, % at 9.99 µM; in the data active = CPE inhibition above about 20%, passing the limit was not always enough; inconclusive = no clear call, values can overlap the other calls; tested in BHK-21 cells;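 note: 0% = median of neutral control wells and 100% = median of positive control wells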
# FN deposit inh = inhibitors of fibronectin matrix deposition, primary screen, AH1F cells, Alexa488-fibronectin fluorescence, plate reader; inhibition, % at 12.6 µM; hit rate 0.086% among 350,000; AID 743247, 2014; AH1F fibroblasts, overnight;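 active = mean inhibition across replicates of 30% or more, regardless of how many single replicates reach that level; inconclusive = mean under 30% yet at least half of replicates reach 30%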;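 note: positive control wells lacked labelled fibronectin entirely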
#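 Material – AH1F fibroblast monolayer, labelled fibronectin deposition · Reagent – labelled fibronectin 24 nM · Timing – 1 h adhesion, overnight exposure · Measured by – fluorescence at 485 nm excitation, 525 nm emission · Read-out – inhibition of fibronectin deposition signal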
# PGC1a acetyl inh = inhibitors of PGC1a acetylation signal, primary screen, cell-based, U2OS, AlphaScreen, inhibitor mode. inhibition, % at 15.6 µM. AID 651687, 2012. AlphaScreen anti-acetyl-lysine; with virally co-expressed GCN5 acetyltransferase. hit rate 0.17% among 350,000;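 active = every replicate shows inhibition of at least 40%; inconclusive = mean inhibition at least 40% but some replicate below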;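 note: 0% = neutral control wells and 100% = positive control wells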
# * marks the source's active call; other numbers are inactive results; ? = inconclusive; · = no result shown; ! = a repeat was not active. An excerpt weighted towards active compounds, which were near 1.9% of everything screened.
SMILES,CFTR F508del cor,Xi reactivation,Cneo AK release,DENV2 CPE rescue,FN deposit inh,PGC1a acetyl inh
C[C@H]1CN([C@@H](C)CO)C(=O)c2cc(NS(=O)(=O)c3ccc(F)cc3)ccc2O[C@@H]1CN(C)S(=O)(=O)c1ccc(F)cc1,0,0,0,54*,·,-6
N=C1/C(=C\c2ccc(-c3cc(Cl)cc(Cl)c3)o2)C(=O)N=C2SC=C(c3ccccc3)N12,·,0,0,·,6,-13
[N-]=[N+]=Nc1ccccc1C[C@]1(C(=O)N2CCCCC2)N=C(c2ccc(OCCCO)cc2)O[C@H]1c1ccccc1,-3,·,47,-8,·,·
COc1cccc(-c2ccc([C@@H]3[C@@H](CO)N4C(=O)CN(C(=O)NC(C)C)C[C@H]34)cc2)c1,-2,0,·,0,·,6
COc1ccc(-c2ccc([C@H]3[C@H]4CN(S(=O)(=O)c5cccs5)CCCCN4[C@H]3CO)cc2)cc1,1,0,0,-10,·,-2
CC(C)c1nc2sc3c(NCc4ccco4)ncnc3c2c2c1COC(C)(C)C2,·,·,·,·,·,59*
Cc1cccc(S(=O)(=O)N(C)C[C@@H]2OCc3cnnn3CCCC(=O)N([C@@H](C)CO)C[C@H]2C)c1,-3,-1,1,-4,-2,6
O=C(C1CCCC1)N1CC(=O)N2[C@@H](CO)[C@@H](c3ccc(C#CCc4ccccc4)cc3)[C@@H]2C1,0,0,·,-11,-2,17
COCC(=O)Nc1ccc2c(c1)[C@H]1C[C@@H](CC(=O)OC)O[C@H](CO)[C@H]1O2,2,0,0,7,7,-1
CCOc1ccc(Oc2nc(NCC(C)C)nc(OC)n2)nn1,3,0,2,36*,-10,6
C[C@H]1CN([C@@H](C)CO)C(=O)c2cccc(N(C)C)c2O[C@@H]1CN(C)C(=O)Nc1cccc2ccccc12,-1,0,84*,-12,4,16
COc1ccc(S(=O)(=O)Nc2ccc3c(c2)C(=O)N([C@@H](C)CO)C[C@@H](C)[C@@H](CN(C)C(=O)Nc2ccccc2)OCCCC[C@H](C)O3)cc1,0,0,5,7,-5,-15
CC(C)NC(=O)N[C@H]1C=C[C@@H](CC(=O)NC2Cc3ccccc3C2)O[C@H]1CO,3,0,46,0,0,-15
C[C@@H]1CCCCO[C@H](CN(C)CC2CCCCC2)[C@@H](C)CN([C@H](C)CO)C(=O)c2cc(NS(=O)(=O)c3ccc(Cl)cc3)ccc2O1,4,0,-15,-3,·,8
O=C(Nc1ccccc1F)N1CCCCN2[C@H](CO)[C@H](c3ccc(-c4cccnc4)cc3)[C@H]2C1,-1,0,-1,27*,·,4
O=C(Cc1ccccn1)N1CC(=O)N2[C@H](CO)[C@@H](c3ccc(C#CC4CCCCC4)cc3)[C@@H]2C1,2,0,·,26*,-7,1
CCCc1cn(CC[C@@H]2CC[C@@H](NC(=O)Nc3ccccc3F)[C@H](CO)O2)nn1,3,0,2,-5,-10,8
COc1ccccc1S(=O)(=O)N[C@@H]1CC[C@@H](CCNC(=O)C2CCOCC2)O[C@H]1CO,0,0,-5,-4,·,5
C[C@@H]1CN([C@@H](C)CO)C(=O)Cc2cc(NC(=O)Nc3cccc4ccccc34)ccc2O[C@H]1CN(C)C(=O)NC1CCCCC1,2,0,-3,25*,·,-4
C=CC[C@]12C=C(OC)C(=O)C(OC)=C1O[C@@H](c1ccc3c(c1)OCO3)[C@H]2C,2,·,-2,30*,·,2
CCc1nc2c(OCc3ccc(S(C)(=O)=O)cc3)cccn2c1N(C)C(=O)c1ccccc1F,0,0,1,0,-8,45*
O=C(C[C@H]1CC[C@H](NC(=O)Cc2cccnc2)[C@@H](CO)O1)NCc1ccc2c(c1)OCO2,2,0,3,-2,-8,-2
COc1ccc(NC(=O)Nc2ccc3c(c2)C(=O)N([C@@H](C)CO)C[C@H](C)[C@H](CN(C)Cc2ccc(C(=O)O)cc2)OCCCC[C@@H](C)O3)cc1,1,0,55,59*,·,10
Cc1ccc(S(=O)(=O)Nc2ccc3c(c2)CC(=O)N([C@H](C)CO)C[C@H](C)[C@H](CN(C)Cc2ccc(Oc4ccccc4)cc2)O3)cc1,0,-1,-11,50*,·,1
CC(=O)Nc1cccc(-c2ccnc3c2CC(C)(C(=O)NCc2cccc(Cl)c2)O3)c1 (stereo not drawn),0,0,-3,2,20,-16
SMILES,CFTR F508del cor,Xi reactivation,Cneo AK release,DENV2 CPE rescue,FN deposit inh,PGC1a acetyl inh
CCCCS(=O)(=O)/C=C\C1C2C=CC(C2)C1S(=O)(=O)CCCC (stereo not drawn),·,·,2,·,·,-34
O=C(C[C@H]1C[C@H]2c3cc(NC(=O)C4CCOCC4)ccc3O[C@H]2[C@H](CO)O1)NCCc1ccccc1,-3,0,-4,1,-4,14
CO[C@@H](CN(C)C(=O)c1cnccn1)[C@@H](C)CN([C@H](C)CO)S(=O)(=O)c1ccc(Cl)cc1,-2,0,15,-3,14,6
O=C(CC(C(=O)O)c1c[nH]c2ccccc12)c1ccccc1 (stereo not drawn),-1,0,-2,-4,-2,81*
CCC(=O)N1CC2(C1)[C@H](c1ccccc1)[C@H](CO)N2C(=O)c1ccccc1,3,0,·,0,·,8
CC(=O)N1[C@H](C(=O)N2CCCCC2)[C@@H](CO)[C@@H]2Cn3c(ccc(-c4ccccc4)c3=O)[C@@H]21,·,0,-2,20*,·,·
CNc1ccc2ncc(-c3ccc(OC)c(OC)c3)n2n1,1,0,-1,-7,17,58*
CC1=CCC[C@H]2[C@H](C1)C(=O)C[C@@H](C)[C@]2(C)CC/C(=C/CO)CO,1,·,-1,24*,·,-7
COc1cccc(N)c1,2,·,·,171*,·,·
Cc1ccccc1S(=O)(=O)N1[C@@H]2CNC[C@H]1C2c1ccc(/C=C/c2ccccc2)cc1 (stereo partly drawn),1,0,·,25*!,0,-5
COc1cccc(-c2cn(CC[C@@H]3CC[C@@H](NC(C)=O)[C@H](CO)O3)nn2)c1,0,0,113*,·,·,-41
COc1cccc(N2CCN(CC(=O)NC(C)c3ccccc3)CC2)c1 (stereo not drawn),-4,0,3,9,0,1
COc1ccc(-c2c(C)nn3c(N4CCN(Cc5ccccc5)CC4)cc(C)nc23)cc1OC,-6,1,1,-7,1,1
C#CCOCCOCCOCCNc1nc(OC)nc(N2CCN(C(=O)[C@H](CCC(=O)O)n3cc(C(N)CO)nn3)CC2)n1 (stereo partly drawn),-2,0,-1,23*,-4,9
CC(=O)O[C@H]1C(=O)[C@@]2(C)[C@H]([C@H](OC(=O)c3ccccc3)[C@]3(O)C[C@H](OC(=O)[C@H](O)C(NC(=O)c4ccccc4)c4ccccc4)C(C)=C1C3(C)C)[C@]1(OC(C)=O)CO[C@@H]1C[C@@H]2O (stereo partly drawn),11*,0,-4,-6,10,-19

# Compound activity (PubChem BioAssay)
